Bioassay records as filed in PubChem BioAssay.
In the library only some 1.6% were active in any assay of this set; here they are far more common.
F508del corr = correctors of CFTR F508del function in bronchial epithelial cells; hit rate 0.36% among 350,000; activity (quench increase), % at 7.58 µM; CFBE cells, YFP halide quenching; stimulated with forskolin plus potentiator P3; % fluorescence drop versus neutral controls; AID 720511;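 active = mean added fluorescence quench of at least 8% versus neutral control, with both replicates also reaching 8%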;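 note: cells transiently co-express mutant CFTR-F508del with the halide-sensitive YFP; corrector assay measuring rescue of mutant channel to the surface after 24 h compound exposure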
Scp1 inh = Scp-1 (human) phosphatase inhibition; Q9GZU7; Recombinant Scp1, phosphopeptide, malachite green phosphate absorbance; inhibition, % at 20 µM; hit rate 0.88% among 340,000;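 active = inhibition above about 50% at 20 µM, limit read from the data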;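 note: plate controls were DMSO wells with enzyme for no effect and wells lacking enzyme for full effect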
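Incubation: 45 min enzyme reaction at room temperature / System: truncated SCP-1 phosphatase (76-261aa) / Reagent: Phospho 17-mer peptide substrate / Buffer or medium: Acidic Tris acetate buffer with magnesium and detergent / Signal: absorbance at 630 nm / Doses: one concentration, 20 µM, with 1.0% DMSO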
STEP inh = inhibitors of human striatal-enriched phosphatase STEP | hit rate 0.25% among 360,000 | inhibition, % at 20 µM | recombinant STEP, OMFP fluorogenic substrate, fluorescence | AID 588621;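 active = inhibition at 20 µM, scaled per plate between control wells, above about 37%, limit read from the data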;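 note: 0% = DMSO with enzyme and substrate and 100% = substrate only without enzyme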
Target sequence (P54829 whole entry, looked up): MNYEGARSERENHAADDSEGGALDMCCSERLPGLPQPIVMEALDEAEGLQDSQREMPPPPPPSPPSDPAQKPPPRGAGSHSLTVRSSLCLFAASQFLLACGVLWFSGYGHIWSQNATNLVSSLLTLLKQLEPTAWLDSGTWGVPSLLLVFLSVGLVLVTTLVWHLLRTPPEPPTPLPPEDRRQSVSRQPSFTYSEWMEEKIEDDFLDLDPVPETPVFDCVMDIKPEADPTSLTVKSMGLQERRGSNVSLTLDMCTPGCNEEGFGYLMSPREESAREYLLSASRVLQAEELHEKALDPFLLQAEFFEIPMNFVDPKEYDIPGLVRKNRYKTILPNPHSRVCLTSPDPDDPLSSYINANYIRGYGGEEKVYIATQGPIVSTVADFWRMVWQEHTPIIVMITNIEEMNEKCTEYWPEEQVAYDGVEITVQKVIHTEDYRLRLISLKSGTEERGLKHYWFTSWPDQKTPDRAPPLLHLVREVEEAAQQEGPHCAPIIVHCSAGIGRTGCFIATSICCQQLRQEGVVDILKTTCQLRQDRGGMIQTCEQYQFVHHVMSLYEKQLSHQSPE
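Also added – OMFP at 25 µM · Test system – STEP tyrosine phosphatase · Technique – FITC-channel fluorescence of OMFP product · Schedule – 20 min at room temperature, dark · Evaluation – control-normalized % inhibition with plate pattern correction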
SUMO1 PPI mod = alters human SUMO1 binding to SIM partners; hit rate 0.33% among 360,000; AID 602429; P63165; inhibition, % at 20 µM; SUMO1 binding to a labelled peptide, TR-FRET, 1 h; in the data active = inhibition above about 37%
DNMT1 inh = inhibitors of human DNMT1 | P26358 | DNMT1 molecular beacon, Hinp1I cleavage, fluorescence | inhibition (reported as % activation of signal), % at 10 µM | hit rate 0.83% among 360,000 | AID 588458; in the data active = inhibition above about 50%
LMPTP block = blocks human LMPTP phosphatase; P24666; recombinant LMPTP-A, OMFP fluorogenic substrate, fluorescence intensity; inhibition, % at 20 µM; hit rate 0.22% among 360,000; AID 651560;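 active = compounds that cut the enzyme signal by at least half of the control window in the single-dose screen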;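 note: plate controls were DMSO wells with enzyme plus substrate for no effect and substrate without enzyme for full effect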
Target sequence (P24666 whole entry, looked up): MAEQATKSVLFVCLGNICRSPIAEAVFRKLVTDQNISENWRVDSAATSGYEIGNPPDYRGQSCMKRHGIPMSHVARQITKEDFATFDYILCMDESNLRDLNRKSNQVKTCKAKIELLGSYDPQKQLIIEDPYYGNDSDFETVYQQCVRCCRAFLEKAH
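Test system – LMPTP-A enzyme · Amount – LMPTP-A at 0.625 nM final in the reaction · Buffer or medium – Bis-Tris pH 6.0, DTT, detergent · Reagent – OMFP 400 µM · Doses – single 20 µM dose · Schedule – reaction 50 min, room temperature, dark · Detection – fluorescence intensity of OMFP turnover product · Evaluation – percent inhibition versus substrate-only and uninhibited controls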
Scp1 confirm = confirmation of human Scp-1 phosphatase inhibitors | shares compounds with Scp1 inh | hit rate 61% among 2,500 | inhibition, % at 20 µM | recombinant SCP-1 catalytic domain, phosphate release, malachite green absorbance;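 note: plate controls were DMSO with enzyme for no effect and buffer wells lacking enzyme for full effect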
Scp-1 MG ctr = counter-screen for Scp-1 inhibitors: colorimetric interference; apparent inhibition (interference), % at 20 µM; Colorimetric interference counterscreen, malachite green absorbance 630 nm; 2,500 tested, under 10 active; shares compounds with Scp1 inh;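 note: compounds added after enzyme reaction finished so only phosphate colour detection is probed; plate controls were DMSO wells with completed Scp-1 reaction for no effect and substrate wells lacking enzyme for full effect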
Scp1 DSF = validation of human Scp-1 inhibitors by thermal shift binding; thermal shift relative to vanadate control, % at 40 µM; hit rate 25% among 1,500; Recombinant SCP1, Sypro Orange thermal shift Tm; shares compounds with Scp1 inh; AID 540329;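 active = substances whose mean melting-temperature shift, as a percentage of the reference inhibitor's shift, reaches about 5.3%, limit read from the data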;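 note: 0% = Tm of DMSO wells and 100% = Tm with sodium orthovanadate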
Starred values were filed as active, the others as inactive; / = no result shown; ! = repeats disagree.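 Rule for the calls, unless noted: active = inhibition of at least 30% at 20 µM; inactive = the rest.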

SMILES	F508del corr	Scp1 inh	STEP inh	SUMO1 PPI mod	DNMT1 inh	LMPTP block	Scp1 confirm	Scp-1 MG ctr	others
Cc1ccc2c(=O)c(C(=O)c3ccc(F)cc3)cn(CC(=O)NCc3ccco3)c2n1	-4	61*	6	6	15	1	52*	-15	Scp1 DSF=-2
O=C(O)CCCC(=O)Nc1ccc(Cl)cc1	/	-1	0	13	1	1	/	/
COc1ccc(/C=N/Nc2ncc(Br)cn2)c(OC)c1	-2	57*	15	-6	20	11	38*	3	Scp1 DSF=-17
O=C(Cc1ccccn1)NCC[C@H]1CC[C@H](NC(=O)Nc2ccc(C(F)(F)F)cc2)[C@@H](CO)O1	-2	/	/	/	/	/	/	/
C[C@@H]1CN([C@H](C)CO)C(=O)c2cc(C#Cc3cccnc3)cnc2O[C@@H]1CN(C)S(=O)(=O)c1ccccc1F	0	/	/	/	/	/	/	/
CO[C@@H]1CN(C)C(=O)c2cc(NC(=O)Nc3cccc(F)c3)ccc2OC[C@@H](C)N(C(=O)Nc2c(C)noc2C)C[C@@H]1C	2	/	/	/	/	/	/	/
CC(=O)c1ccccc1NS(=O)(=O)c1cccc2nsnc12	1	80*	97*	-17	51*	68*	51*	-23	Scp1 DSF=-6
O=C(Nc1cccc(Cl)c1)c1cccc(N2C(=O)C3CC=CCC3C2=O)c1 (stereo not drawn)	2	52*	19	38	24	1	28	-15
CN(Cc1ccccc1)C(=O)c1ncn(C)c1C(=O)N(C)Cc1ccccc1	1	93*	-3	-3	11	0	85*	-17	Scp1 DSF=-3
COc1ccc(S(=O)(=O)N(C)C[C@H]2Oc3ccc(NC(=O)c4ccncc4)cc3C(=O)N([C@H](C)CO)C[C@@H]2C)cc1	0	74*	1	2	5	1	3	-13
CCn1c(C)[n+](Cc2ccccc2)c2ccc(C(=O)OC)cc21	0	102*	-3	0	4	1	53*	-6	Scp1 DSF=-4
COc1c(O)cc2c(c1O)C1OC(CO)C(O)C(O)C1OC2=O (stereo not drawn)	0	-11	0	-4	-2	-1	/	/
Cc1ccsc1/C=C1/C(=O)NN(c2ccccc2)C1=O	-3	1	-1	-25	5	2	/	/
O=C(N/N=C/c1ccc([N+](=O)[O-])cc1)c1cccs1	-1	60*	26	-14	-1	5	53*	-20	Scp1 DSF=4
O=C(O)CN1C(=O)/C(=C2\C(=O)N(Cc3ccccc3Cl)c3ccccc32)SC1=S	-3	82*	52*	-2	9	9	62*	-20	Scp1 DSF=16*
Nc1cc2c(cc1[N+](=O)[O-])OCO2	/	58*	4	-11	24	19	58*	-5	Scp1 DSF=4
Fc1ccccc1COc1ccc(-c2nnn(Cc3ccccc3F)n2)cc1	-4	-18	-1	3	-7	3	/	/
COc1ccc(/C=C2\C(=O)NCC(=O)N2C)cc1	-2	89*	-2	3	0	-3	-13	-15
Cc1ccc(CNC(=O)CN(C)S(=O)(=O)c2ccc3c(c2)n(C)c(=O)c(=O)n3C)cc1	/	-3	0	17	1	2	-1	-10
CCc1ccc(/C=C2/SC(=S)N(CCC(=O)Nc3cccc(C(=O)O)c3)C2=O)cc1	-1	0	8	-7	3	7	/	/
O=C(NCCc1ccccc1)c1ccc(=O)oc1	/	-2	1	-7	2	-1	/	/
CC(C)NC(=O)Nc1ccc2c(c1)CC(=O)N([C@@H](C)CO)C[C@H](C)[C@@H](CN(C)S(=O)(=O)c1cn(C)cn1)O2	-3	/	/	/	/	/	/	/
CCc1ccccc1NC(=O)CCS(=O)(=O)c1ccc(OC)cc1	-2	55*	9	14	45	0	48*	-13	Scp1 DSF=-7
O=C(NCC1CCCN(C(=O)c2cccc(C(F)(F)F)c2)C1)c1ccc(F)cc1 (stereo not drawn)	-1	-1	-3	-1	0	0	/	/
C#CCOCCOCCOCCNc1nc(N2CCN(C(=O)CCCCCCCCCCNC(=O)[C@H]([C@@H](C)CC)n3cc(CCCCN=C(N)N)nn3)CC2)nc(N2CCN(C(=O)CCCCCCCCCCNC(=O)[C@H](CCCCN)n3cc(C)nn3)CC2)n1	/	40	/	/	/	/	/	/
SMILES	F508del corr	Scp1 inh	STEP inh	SUMO1 PPI mod	DNMT1 inh	LMPTP block	Scp1 confirm	Scp-1 MG ctr	others
COC(=O)CCC(=O)OC1(C)C(=O)C2=CN(c3ccccc3)C(c3ccc(OC)cc3)=CC2=C(Br)C1=O (stereo not drawn)	-2	4	3	-4	-15	4	/	/
CN(C)c1ccc(/C=C2\CCC/C(=C\c3ccccc3)C2=O)cc1	/	-5	-21	-21	11	4	/	/
CC1CCc2sc(C(=O)N/N=C/c3ccc([N+](=O)[O-])cc3)cc2C1 (stereo not drawn)	/	72*	30	-2	25	36	69*	-14	Scp1 DSF=4
CC1C(C#N)=C(N)OC2=C1C(=O)CC(c1ccccc1)C2 (stereo not drawn)	-2	55*	2	-3	-1	-1	-14	-9
CCOc1cccc(=O)c2c(C)n(CC(=O)c3ccccc3)c(C)c12	-1	2	2	4	37	9	/	/
C[C@@H]1CN([C@@H](C)CO)C(=O)c2cc(NC(=O)c3ccncc3)ccc2O[C@H]1CN(C)C(=O)Nc1ccc2c(c1)OCO2	-1	/	/	/	/	/	/	/
O=C1CCCC(O)=C1C(C#Cc1ccccc1)C1=C(O)CCCC1=O	/	0	3	-3	-6	2	/	/
O=C1C=CC(=Nc2cccc3c2C(=O)c2ccccc2-3)O1	/	61*	1	-15	42	13	-20	-22
C[C@H]1CN([C@@H](C)CO)C(=O)c2cc(NS(=O)(=O)c3ccccc3)ccc2O[C@@H]1CN(C)Cc1ccc(C(=O)O)cc1	-1	/	/	/	/	/	/	/
O=C1NC(=S)SC1=Cc1cccs1	-2	53*	1	-9	-1	0	-2	-12
CC(=O)NC1=NC(=O)/C(=C/c2cc(C)n(-c3cccc(C(=O)O)c3)c2C)S1	3	72*	34	23	93*	16	53*	-21	Scp1 DSF=5.3*
COc1ccc(CN(C)C[C@H]2OCCCC[C@H](C)Oc3ccc(NC(=O)CCCN(C)C)cc3C(=O)N([C@@H](C)CO)C[C@@H]2C)cc1	2	/	/	/	/	/	/	/
COc1ccc(/C=C/C(=O)Oc2ccc(/C=N\NC(=O)c3ccc(F)cc3)cc2)cc1	/	-7	-2	-5	5	0	/	/
Cn1nnnc1Sc1ncnc2scc(-c3ccccc3C(F)(F)F)c12	-11	55*	-1	5	8	-1	-16	-28
